Source: ChEMBL document CHEMBL2010709, “Pinophilins A and B, inhibitors of mammalian A-, B-, and Y-family DNA polymerases and human cancer cell proliferation” (J Nat Prod, 2012)
Calls of active or inactive are those of the source. The calls are words filed in the database; no cut-off is given here.

Tests used:
NUGC-3 = test: Growth inhibition of human NUGC3 cells after 24 hrs by WST-1 assay; type: functional; conditions: NUGC-3, 24 h
In short: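 Cancer cells were grown in McCoy's 5A with 10% FBS and penicillin/streptomycin, 37 °C, 5% CO2. Cells were seeded at 1 × 10^4 per well, cultured 12 h, then given compound (10 mM DMSO stock diluted in medium, 0.5% DMSO) for 24 h. WST-1 was added for 4 h and absorbance read at 450/630 nm. GI50 given as mean ± SE, five independent experiments.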

[1] = Inhibition of calf DNA primase of polymerase alpha; set-up: species or system Bos taurus
[2] = target: T1, DNA-directed DNA polymerase (Enterobacteria phage T4, UniProt P04415); test: Inhibition of T4 bacteriophage DNA polymerase assessed as inhibition of incorporation of dTTP into poly(dA)/oligo(dT)18 after 60 mins; set-up: species or system Tequatrovirus T4
T1 sequence (P04415 whole entry): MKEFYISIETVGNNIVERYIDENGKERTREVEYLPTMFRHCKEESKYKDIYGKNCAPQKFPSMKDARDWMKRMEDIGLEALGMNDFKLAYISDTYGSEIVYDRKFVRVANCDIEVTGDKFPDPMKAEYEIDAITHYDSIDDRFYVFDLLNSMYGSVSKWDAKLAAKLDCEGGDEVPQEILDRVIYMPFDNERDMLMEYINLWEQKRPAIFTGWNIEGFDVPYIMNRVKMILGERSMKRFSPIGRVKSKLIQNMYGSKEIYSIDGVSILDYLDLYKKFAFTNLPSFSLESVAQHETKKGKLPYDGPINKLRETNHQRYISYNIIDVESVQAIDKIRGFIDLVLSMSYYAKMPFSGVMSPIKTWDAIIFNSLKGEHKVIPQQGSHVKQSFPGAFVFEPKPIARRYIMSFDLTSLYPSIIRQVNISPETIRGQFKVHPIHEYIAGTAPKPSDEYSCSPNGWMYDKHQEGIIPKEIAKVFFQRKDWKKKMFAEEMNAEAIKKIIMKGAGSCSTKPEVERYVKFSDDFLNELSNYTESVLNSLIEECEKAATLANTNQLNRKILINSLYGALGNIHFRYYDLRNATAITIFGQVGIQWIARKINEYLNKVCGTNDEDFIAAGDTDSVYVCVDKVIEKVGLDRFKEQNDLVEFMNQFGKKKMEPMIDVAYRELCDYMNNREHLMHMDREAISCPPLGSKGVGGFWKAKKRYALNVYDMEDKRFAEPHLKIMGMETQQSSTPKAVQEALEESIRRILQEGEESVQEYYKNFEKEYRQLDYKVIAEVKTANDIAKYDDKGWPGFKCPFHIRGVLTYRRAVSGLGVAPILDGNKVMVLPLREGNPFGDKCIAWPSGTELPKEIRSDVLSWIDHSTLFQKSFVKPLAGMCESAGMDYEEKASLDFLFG
In short: (§1)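 Compound in DMSO was sonicated for 30 s, then held with enzyme (0.05 units final) at 0 °C for 10 min in 50 mM Tris-HCl pH 7.5, 1 mM DTT, 50% glycerol, 0.1 mM EDTA. The mixture was added to the standard reaction mix with poly(dA)/oligo(dT)18 (A/T = 2/1) and dTTP, 37 °C, 60 min. Activity was relative to no-inhibitor control; mean ± SE, three independent experiments.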

DNA polymerase lambda = target: T2, DNA polymerase lambda (Homo sapiens, UniProt Q9UGP5); test: Inhibition of human recombinant His-tagged DNA polymerase lambda expressed in Escherichia coli assessed as inhibition of incorporation of dTTP into poly(dA)/oligo(dT)18 after 60 mins; in short: as §1
T2 sequence (Q9UGP5 whole entry): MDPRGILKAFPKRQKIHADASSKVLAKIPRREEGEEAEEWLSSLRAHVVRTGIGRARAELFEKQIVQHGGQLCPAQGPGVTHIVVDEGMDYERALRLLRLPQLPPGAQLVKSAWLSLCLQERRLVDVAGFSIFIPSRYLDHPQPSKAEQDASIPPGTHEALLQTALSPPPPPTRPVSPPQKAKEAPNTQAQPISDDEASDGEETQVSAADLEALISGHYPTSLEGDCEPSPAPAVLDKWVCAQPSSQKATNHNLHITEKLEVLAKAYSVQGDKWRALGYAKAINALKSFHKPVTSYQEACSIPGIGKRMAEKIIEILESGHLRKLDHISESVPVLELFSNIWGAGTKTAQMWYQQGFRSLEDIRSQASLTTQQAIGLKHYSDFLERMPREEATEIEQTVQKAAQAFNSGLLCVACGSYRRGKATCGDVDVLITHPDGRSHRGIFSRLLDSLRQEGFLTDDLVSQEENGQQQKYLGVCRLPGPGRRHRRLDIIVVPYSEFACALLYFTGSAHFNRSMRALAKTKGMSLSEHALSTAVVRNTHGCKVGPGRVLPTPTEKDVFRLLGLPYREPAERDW

DNA polymerase beta = DNA polymerase beta (Rattus norvegicus, UniProt P06766); test: Inhibition of rat DNA polymerase beta expressed in Escherichia coli JMpbeta5 assessed as inhibition of incorporation of dTTP into poly(dA)/oligo(dT)18 after 60 mins; in short: as §1
Oryza sativa = test: Inhibition of rice cv. Nipponbare recombinant C-terminal-His6-tagged DNA polymerase lambda expressed in Escherichia coli assessed as inhibition of incorporation of dTTP into activated DNA primer after 60 mins
[3] = Inhibition of calf DNA polymerase alpha assessed as inhibition of incorporation of dTTP into poly(dA)/oligo(dT)18 after 60 mins; set-up: species or system Bos taurus; in short: as §1
[4] = Inhibition of T7 RNA polymerase assessed as inhibition of incorporation of [3H]UTP after 30 mins by liquid scintillation counting; set-up: species or system Escherichia phage T7
Polynucleotide kinase = Polynucleotide kinase (Enterobacteria phage T4, UniProt P06855); test: Inhibition of T4 arnN8l pseT 1 polynucleotide kinase assessed as inhibition of Salmon sperm DNA phosphorylation using [gamma32P]ATP by liquid scintillation counting; set-up: species or system Tequatrovirus T4
Chain of Polynucleotide kinase (P06855 whole entry, looked up): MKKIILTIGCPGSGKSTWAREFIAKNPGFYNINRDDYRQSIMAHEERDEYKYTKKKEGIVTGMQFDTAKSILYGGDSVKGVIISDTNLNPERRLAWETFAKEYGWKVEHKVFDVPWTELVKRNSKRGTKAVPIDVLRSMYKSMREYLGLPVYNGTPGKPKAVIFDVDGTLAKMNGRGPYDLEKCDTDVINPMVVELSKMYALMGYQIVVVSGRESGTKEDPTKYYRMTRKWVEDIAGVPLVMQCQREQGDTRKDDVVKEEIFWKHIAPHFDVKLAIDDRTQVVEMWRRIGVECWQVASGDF

Compound	GI50 (NUGC-3)	IC50 [1]	IC50 [2]	IC50 (DNA polymerase lambda)	IC50 (DNA polymerase beta)	inhibition (Oryza sativa)	IC50 [3]	IC50 [4]	IC50 (Polynucleotide kinase)
C/C=C/C1=CC2=CC(=O)[C@@](C)(O)[C@@H](OC(=O)c3c(C)cc(O)cc3O)[C@@H]2CO1	66.4 µM	> 200 µM	> 200 µM	> 200 µM	> 200 µM	inactive	63.2 µM	> 200 µM	> 200 µM
C/C=C/C1=CC2=CC(=O)[C@@](C)(OC(=O)c3c(C)cc(O)cc3O)[C@@H](O)[C@@H]2CO1 [PINOPHILIN A]	54.7 µM	> 200 µM	> 200 µM	> 200 µM	> 200 µM	inactive	49.1 µM	> 200 µM	> 200 µM
Cc1cc(O)cc(O)c1C(=O)O[C@H]1[C@@H]2COC(/C=C/CO)=CC2=CC(=O)[C@@]1(C)O [PINOPHILIN B]	96.8 µM	> 200 µM	> 200 µM	> 200 µM	> 200 µM	inactive	89.5 µM	> 200 µM	> 200 µM
